Measurements from different studies.
Lines come from different studies, so protocols differ.
TEC: Tyrosine-protein kinase Tec (TEC, Homo sapiens, UniProt P42680)
TEC phosphorylated: Tyrosine-protein kinase Tec, phosphorylated (TEC, Homo sapiens, UniProt P42680)

O=C(N[C@@H](C1CC1)C(F)(F)F)c1cc(-c2cnn3cc(-c4ccc(F)cc4)cnc23)cs1 — inhibition (TEC; enzyme activity; inhibitor; radiometric; 40 nM): 0%
CNC(=O)c1cc(Oc2ccc(NC(=O)Nc3ccc(Cl)c(C(F)(F)F)c3)cc2)ccn1 — remaining signal (TEC; cell-free assay; 0.5 µM): 101%
O=C(Nc1cnn(-c2csc(C(=O)NC3COC3)c2)c1)Nc1ccccc1Cl — remaining activity (TEC; enzyme activity; inhibitor; 5 µM): 97.2%
c1nc2c(Nc3ccc4c(c3)OCCO4)nc(Nc3ccc4c(c3)OCCO4)nc2[nH]1 — activity vs control (TEC; enzyme activity; inhibitor; 10 µM): 2.5%
O=C1Nc2ccc(Cl)cc2C1=Cc1cc(Cl)c(O)c(Cl)c1 — remaining signal (TEC; cell-free assay; 0.5 µM): 109%
CCN(CC)c1ccc(C2=NNC(=O)CC2C)cc1[N+](=O)[O-] (centres unmarked) — remaining activity (TEC phosphorylated; enzyme activity; inhibitor; 10 µM): 64%
Cc1sc(C(=O)NC2COC2)cc1-n1cc(NC(=O)Nc2c(F)cccc2Cl)cn1 — remaining activity (TEC; enzyme activity; inhibitor; 10 µM): 91.1%
CN(C)C(=O)Cn1cc(-c2nc(C3(c4ccc(-c5cnc(N)nc5)cc4)CC3)no2)cn1 — remaining binding (TEC; binding; competition with immobilised ligand; 1 µM): 93%
CC(C)(O)[C@H]1CC[C@H](Nc2ccc3ncc(-c4cccc(C(F)(F)F)c4)n3n2)CC1 — remaining activity (TEC; enzyme activity; inhibitor; 1 µM): 104%
CCCOc1ccc([C@@H]2[C@@H](C(=O)O)[C@H](c3ccc4c(c3)OCO4)CN2CC(=O)Nc2c(CC)cccc2CC)cc1 — remaining binding (TEC; binding; competition with immobilised ligand; 1 µM): 96%
O=C1NC(=O)c2cc(Nc3ccc(F)cc3)c(Nc3ccc(F)cc3)cc21 — remaining signal (TEC; cell-free assay; 0.5 µM): 102%
NS(=O)(=O)c1cc(NC(=O)C2(c3ccccc3Cl)CC2)ccc1Oc1cccc(Cl)c1 — remaining binding (TEC; binding; competition with immobilised ligand; 1 µM): 81%
COc1cc(Cl)c(C(=O)N[C@@H](CN[C@H]2CC[C@@H](N)CC2)Cc2ccc(C#N)cc2)cc1-c1ccc(CN[C@H](C)c2ccc(C)cc2)o1 — remaining activity (TEC phosphorylated; enzyme activity; inhibitor; 1 µM): 90%
CCOc1cc(-c2nncn2C)ccc1Nc1ncc2cc(C)nc(NCC(C)(C)C)c2n1 — inhibition (TEC; cell-free assay; TR-FRET; 1 µM): ≤ 15%
C[C@@H]1CN(c2cc(-c3nn(C)c4ccc(OC5(C)CC5)cc34)ncn2)C[C@H](C)O1 — remaining binding (TEC; cell-free assay; competition with immobilised ligand; 1 µM): 100%
Cc1cnc(NC2CCOCC2)nc1-n1cnc(C(=O)NC(CN)c2cc(F)cc(Cl)c2)c1 (centres unmarked) — remaining activity (TEC phosphorylated; enzyme activity; inhibitor; radiometric; 1 µM): 102%
CC(=O)C1=C(C)N(c2cccc(C(F)(F)F)c2)C(=O)N[C@@H]1c1ccc(C#N)nc1 — remaining binding (TEC; binding; competition with immobilised ligand; 1 µM): 100%
Cc1cc(NC(=O)c2cccc3cc(-c4cccc5[nH]nc(N)c45)ccc23)ccc1F — activity vs control (TEC phosphorylated; enzyme activity; inhibitor; 0.1 µM): 90%
O=C(O)c1cc(-c2ccc(C3CCNCC3)cc2)c2ccc(-c3ccc(C(F)(F)F)cc3)cc2c1 — remaining binding (TEC; cell-free assay; competition with immobilised ligand; 1 µM): 100%
CC(C)(C)c1nc2c(s1)c1nc(N)ncc1c1ccc(NS(=O)(=O)c3c(F)cccc3F)c(F)c12 — remaining activity (TEC; enzyme activity; inhibitor; radiometric; 1 µM): 87%
